Test results from ChEMBL document CHEMBL2177002, “Antifungal spectrum, in vivo efficacy, and structure-activity relationship of ilicicolin h” (ACS Med Chem Lett, 2012).
In brackets after ≈: the same amount, converted by molar mass. Activity calls are given as the source filed them. The rule behind the calls is not given here.

Tests used:
[1] = Inhibition of Saccharomyces cerevisiae MY 2141 electron transport protein complex 1/3 using NADH as substrate assessed as decrease in oxygen consumption measured for 3 mins
[2] = system: Meyerozyma guilliermondii; test: Antifungal activity against Candida guilliermondii CLY 346 after 24 hrs by NCCLS broth microdilution method; type: functional; conditions: CLY 346, 24 h
[3] = Oral bioavailability in mouse; type: ADME, organism-based; conditions: in vivo
[4] = system: Meyerozyma guilliermondii; test: Antifungal activity against Candida guilliermondii CLY 308 after 24 hrs by NCCLS broth microdilution method; type: functional; conditions: CLY 308, 24 h
[5] = system: Saccharomyces cerevisiae; test: Antifungal activity against Saccharomyces cerevisiae MY 2141 in glucose-based medium after 24 hrs by NCCLS broth microdilution method; type: functional; conditions: MY 2141, 24 h
[6] = system: Nakaseomyces glabratus; test: Antifungal activity against Candida glabrata MY 1381 after 24 hrs by NCCLS broth microdilution method; type: functional; conditions: MY 1381, 24 h
[7] = system: Candida albicans; test: Antifungal activity against Candida albicans MY 1055 in glycerol-based medium after 24 hrs by NCCLS broth microdilution method; type: functional; conditions: MY 1055, 24 h
[8] = system: Candida albicans; test: Antifungal activity against Candida albicans after 24 hrs by NCCLS broth microdilution method in presence of 10% mouse plasma; type: functional
[9] = system: Candida albicans; test: Ratio of MIC for Candida albicans 16 harboring cytochrome b Q22E mutant to MIC for wild type Candida albicans; type: functional
[10] = system: Candida albicans; test: Ratio of MIC for Candida albicans 9 harboring cytochrome b G37D mutant to MIC for wild type Candida albicans; type: functional
[11] = system: Candida albicans; test: Ratio of MIC for Candida albicans 10 harboring cytochrome b S20I mutant to MIC for wild type Candida albicans; type: functional
[12] = system: Candida albicans; test: Antifungal activity against Candida albicans MY 1055 after 24 hrs by NCCLS broth microdilution method; type: functional; conditions: MY 1055, 24 h
[13] = Inhibition of bovine ubiquinol-cytochrome c reductase after 2 mins by stopped flow rapid scanning spectroscopy; set-up: species or system Bos taurus
[14] = system: Candida albicans; test: Antifungal activity against Candida albicans MY 1055 infected in DBA/2 mouse assessed as reduction in kidney fungal burden at 25 to 50 mg/kg, iv tid after 24 hrs; type: functional, organism-based
How it was run: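 Abbreviated 24 h version of the disseminated C. albicans kidney-burden model in mice. Dosing intravenous, thrice daily, at total doses of 50 or 25 mg/kg/day. Kidney burden compared with controls by Excel t test (p < 0.05). ED90 expressed as mg/kg/day.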

[15] = system: Candida albicans; test: Ratio of MIC for Candida albicans 15 harboring cytochrome b G37S mutant to MIC for wild type Candida albicans; type: functional
[16] = system: Candida albicans; test: Ratio of MIC for Candida albicans 6 harboring cytochrome b G37S mutant to MIC for wild type Candida albicans; type: functional
[17] = Clearance in mouse; type: ADME, organism-based; conditions: in vivo
[18] = system: Candida tropicalis; test: Antifungal activity against Candida tropicalis MY 1012 after 40 hrs by NCCLS broth microdilution method; type: functional; conditions: MY 1012, 40 h
[19] = system: Candida albicans; test: Ratio of MIC for Candida albicans 1 harboring cytochrome b G37C mutant to MIC for wild type Candida albicans; type: functional
[20] = system: Candida albicans; test: Ratio of MIC for Candida albicans 13 harboring cytochrome b G37C mutant to MIC for wild type Candida albicans; type: functional
[21] = system: Candida albicans; test: Antifungal activity against fluconazole-resistant Candida albicans MY 2301 after 24 hrs by NCCLS broth microdilution method; type: functional; conditions: MY 2301, 24 h
[22] = system: Candida albicans; test: Ratio of MIC for Candida albicans 4 harboring cytochrome b G37S mutant to MIC for wild type Candida albicans; type: functional

C/C=C/[C@@H]1[C@H]2C[C@@H](C)CC[C@@H]2C(C)=C[C@H]1C(=O)c1c(O)c(-c2ccc(O)cc2)c[nH]c1=O [ILICICOLIN H]
IC50 [1]: 0.08 µg/mL (≈ 0.185 µM)
MIC [2]: 0.01 µg/mL (≈ 0.0231 µM)
bioavailability [3]: 72%
MIC [4]: 0.01 µg/mL (≈ 0.0231 µM)
MIC [5]: > 50 µg/mL
MIC [6]: 0.01 µg/mL (≈ 0.0231 µM)
MIC [7]: 0.025 µg/mL (≈ 0.0577 µM)
MIC [8]: > 1 µg/mL
Ratio [9]: 250
Ratio [10]: 250
Ratio [11]: 250
MIC [12]: 0.04 µg/mL (≈ 0.0923 µM)
IC50 [13]: 200 nM
Activity [14]: Active
Ratio [15]: 250
Ratio [16]: 250
clearance [17]: 16 mL/min/kg
MIC [18]: 0.01 µg/mL (≈ 0.0231 µM)
Ratio [19]: 250
Ratio [20]: 250
MIC [21]: 0.04 µg/mL (≈ 0.0923 µM)
Ratio [22]: 250
